Laboratory results as given in ChEMBL document CHEMBL3576792, “Enhancement of antibiotic activity against multidrug-resistant bacteria by the efflux pump inhibitor 3,4-dibromopyrrole-2,5-dione isolated from a Pseudoalteromonas sp” (J Nat Prod, 2015).
In brackets after ≈: the same amount, converted by molar mass. Activity calls are given as the source filed them. The rule behind the calls is not given here.

What was measured:
[1] = test system: Escherichia coli; test: Effect on intracellular H33342 accumulation in Escherichia coli AG100A delta acrAB mutant at 16 ug/ml after 60 mins by accumulation assay; type: functional
Summary of the method: (§1)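 Cells grown in Luria broth at 37 °C, 200 rpm to OD600 1.0, then washed twice in PBS and diluted in glucose-free PBS to OD600 0.3. H33342 was used at 2.5 μM with 22 mM glucose at 37 °C and allowed to accumulate for ~30 min. Compound was then added and fluorescence (Ex 350/Em 460 nm) followed for 60 min. Values are the mean RFU of the final 4 min, after media-plus-compound background was subtracted. Run in duplicate, n = 8.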

[2] = test system: Escherichia coli; test: Potentiation of tetracycline-induced antibacterial activity Escherichia coli transformed with plasmid carrying MG1655 deltaBC/pABM assessed as tetracycline MIC by p-iodonitrotetrazolium chloride colorimetric assay; type: functional
Summary of the method: (§2)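 Checkerboard microdilution in Mueller-Hinton broth: two-fold dilutions of antibiotic crossed with dilutions of test compound above, at and below their MICs. Growth was read by INT colorimetric assay, with MIC as the lowest concentration showing no visible growth. FICs and FIC index were derived from these MICs. ΔBC/pABM and ΔBC/pXYM strains were grown with 100 μg/mL ampicillin and 1 mM IPTG.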

[3] = test system: Escherichia coli; test: Effect on intracellular H33342 accumulation in Escherichia coli AG100A delta acrAB mutant at 4 ug/ml after 60 mins by accumulation assay; type: functional
Summary of the method: (§3)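 AG100 (wild-type K-12) or AG100A (ΔacrAB) grown in Luria broth at 37 °C and 200 rpm to OD600 1.0, PBS-washed, diluted to OD600 0.3. Cells given 2.5 μM H33342 with 22 mM glucose at 37 °C for ~30 min until stable, then compound (0.06–64 μg/mL) added. Fluorescence (Ex 350/Em 460) read for 60 min, background subtracted. Final 4 time points averaged; one-way ANOVA/Dunnett vs Hoechst-only; n = 8.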

[4] = test system: Escherichia coli; test: Potentiation of piperacillin-induced antibacterial activity Escherichia coli transformed with plasmid carrying MG1655 deltaBC/pABM assessed as piperacillin MIC by p-iodonitrotetrazolium chloride colorimetric assay; type: functional, organism-based; summary of the method: as §2
[5] = test system: Escherichia coli; test: Potentiation of chloramphenicol-induced antibacterial activity Escherichia coli transformed with plasmid carrying MG1655 deltaBC/pABM assessed as chloramphenicol MIC by p-iodonitrotetrazolium chloride colorimetric assay; type: functional; summary of the method: as §2
[6] = test system: Escherichia coli; test: Potentiation of erythromycin-induced antibacterial activity Escherichia coli transformed with plasmid carrying MG1655 deltaBC/pXYM assessed as erythromycin MIC by p-iodonitrotetrazolium chloride colorimetric assay; type: functional; summary of the method: as §2
[7] = test system: Escherichia coli; test: Potentiation of levofloxacin-induced antibacterial activity Escherichia coli transformed with plasmid carrying MG1655 deltaBC/pXYM MIC by p-iodonitrotetrazolium chloride colorimetric assay; type: functional
[8] = test system: Escherichia coli; test: Potentiation of levofloxacin-induced antibacterial activity Escherichia coli AG102 overexpressing AcrAB-TolC MIC by p-iodonitrotetrazolium chloride colorimetric assay; type: functional
[9] = test system: Escherichia coli; test: Potentiation of tetracycline-induced antibacterial activity Escherichia coli transformed with plasmid carrying MG1655 deltaBC/pXYM assessed as tetracycline MIC by p-iodonitrotetrazolium chloride colorimetric assay; type: functional; summary of the method: as §2
[10] = test system: Escherichia coli; test: Inhibition of AcrAB-TolC pump in Escherichia coli AG100 assessed as increase in intracellular H33342 fluorescence at >= 1 ug/ml after 60 mins by efflux inhibition assay; type: cell-based
Summary of the method: (§4)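 AG100 (wild-type K-12) or AG100A (ΔacrAB) cells were grown in Luria broth at 37 °C and 200 rpm to OD600 1.0, PBS-washed and diluted to OD600 0.3. Cells took up 2.5 μM Hoechst 33342 with 22 mM glucose at 37 °C for about 30 min, then compound (0.06–64 μg/mL) or PAβN (15.6 μg/mL) was added. Fluorescence (Ex 350/Em 460 nm) was followed for 60 min and corrected for background. The last four time points were compared to dye-only control by ANOVA with Dunnett's test, run in duplicate.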

[11] = test system: Escherichia coli; test: Potentiation of ciprofloxacin-induced antibacterial activity Escherichia coli transformed with plasmid carrying MG1655 deltaBC/pXYM assessed as ciprofloxacin MIC by p-iodonitrotetrazolium chloride colorimetric assay; type: functional; summary of the method: as §2
[12] = test system: Escherichia coli; test: Potentiation of ciprofloxacin-induced antibacterial activity Escherichia coli transformed with plasmid carrying MG1655 deltaBC/pABM by p-iodonitrotetrazolium chloride colorimetric assay; type: functional
[13] = test system: Escherichia coli K-12; test: Inhibition of AcrAB-TolC pump in Escherichia coli K-12 AG100 assessed as increase in intracellular H33342 fluorescence at 64 ug/ml after 60 mins by efflux inhibition assay; type: cell-based; summary of the method: as §4
[14] = test system: Escherichia coli; test: Potentiation of chloramphenicol-induced antibacterial activity Escherichia coli transformed with plasmid carrying MG1655 deltaBC/pABM by p-iodonitrotetrazolium chloride colorimetric assay; type: functional
[15] = test system: Escherichia coli; test: (§5) Inhibition of AcrAB-TolC pump in Escherichia coli AG100 assessed as increase in intracellular H33342 fluorescence after 60 mins by efflux inhibition assay; type: cell-based; summary of the method: as §4
[16] = as §5; type: cell-based; settings: AG100, 1 h; summary of the method: as §4
[17] = test system: Escherichia coli; test: Potentiation of kanamycin-induced antibacterial activity Escherichia coli AG102 overexpressing AcrAB-TolC assessed as kanamycin MIC by p-iodonitrotetrazolium chloride colorimetric assay; type: functional; summary of the method: as §2
[18] = test system: Escherichia coli; test: Potentiation of chloramphenicol-induced antibacterial activity Escherichia coli AG102 overexpressing AcrAB-TolC assessed as chloramphenicol MIC by p-iodonitrotetrazolium chloride colorimetric assay; type: functional; summary of the method: as §2
[19] = test system: Escherichia coli; test: Potentiation of kanamycin-induced antibacterial activity Escherichia coli transformed with plasmid carrying MG1655 deltaBC/pXYM assessed as kanamycin MIC by p-iodonitrotetrazolium chloride colorimetric assay; type: functional; summary of the method: as §2
[20] = test system: Escherichia coli; test: Effect on intracellular H33342 accumulation in Escherichia coli AG100A delta acrAB mutant at 0.06 ug/ml after 60 mins by accumulation assay; type: functional; summary of the method: as §1
[21] = test system: Escherichia coli; test: Potentiation of kanamycin-induced antibacterial activity Escherichia coli transformed with plasmid carrying MG1655 deltaBC/pABM by p-iodonitrotetrazolium chloride colorimetric assay; type: functional
[22] = test system: Escherichia coli; test: Potentiation of kanamycin-induced antibacterial activity Escherichia coli transformed with plasmid carrying MG1655 deltaBC/pABM assessed as kanamycin MIC by p-iodonitrotetrazolium chloride colorimetric assay; type: functional; summary of the method: as §2
[23] = test system: Escherichia coli; test: Effect on intracellular H33342 accumulation in Escherichia coli AG100A delta acrAB mutant at 0.25 ug/ml after 60 mins by accumulation assay; type: functional
Summary of the method: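 Cells grown in Luria broth at 37 °C, 200 rpm to OD600 1.0, washed twice in PBS and diluted in glucose-free PBS to OD600 0.3. Cells were given 2.5 μM H33342 with 22 mM glucose at 37 °C for ~30 min until stable, then compound added (0.06–64 μg/mL). Fluorescence (Ex 350/Em 460 nm) was read for 60 min, background subtracted, and the final 4 min averaged (n = 8).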

[24] = test system: Escherichia coli; test: Potentiation of chloramphenicol-induced antibacterial activity Escherichia coli AG102 overexpressing AcrAB-TolC by p-iodonitrotetrazolium chloride colorimetric assay; type: functional
[25] = test system: Escherichia coli; test: Potentiation of ciprofloxacin-induced antibacterial activity Escherichia coli AG102 overexpressing AcrAB-TolC by p-iodonitrotetrazolium chloride colorimetric assay; type: functional
[26] = test system: Escherichia coli K-12; test: Inhibition of AcrAB-TolC pump in Escherichia coli K-12 AG100 assessed as […] at 16 ug/ml after 60 mins by accumulation assay; summary of the method: as §3

Question: What does the source list for O=C1NC(=O)C(Br)=C1Br?
Answer: RFU [1]: 1100; MIC [2]: 128 µg/mL; RFU [3]: 1200; MIC [4]: inactive; MIC [5]: 128 µg/mL; MIC [6]: 32 µg/mL; fractional inhibitory concentration index (FICI) [7]: 0.19; fractional inhibitory concentration index (FICI) [8]: 0.36; MIC [9]: 8 µg/mL; inhibition [10]: Active; MIC [11]: 32 µg/mL; fractional inhibitory concentration index (FICI) [12]: 0.75; RFU [13]: -68; fractional inhibitory concentration index (FICI) [14]: 0.75; inhibition [15]: Dose-dependent effect; IC50 [16]: 0.79 µg/mL (≈ 3.1 µM); MIC [17]: 2 µg/mL; MIC [18]: 64 µg/mL; MIC [19]: 32 µg/mL; RFU [20]: 1020; fractional inhibitory concentration index (FICI) [21]: 0.75; MIC [22]: 128 µg/mL; RFU [23]: 1000; fractional inhibitory concentration index (FICI) [24]: 0.5; fractional inhibitory concentration index (FICI) [25]: 0.5; RFU [26]: 1170
